{"source": "ChEMBL document CHEMBL1148625", "about": "“3-(1,1-dioxo-2H-(1,2,4)-benzothiadiazin-3-yl)-4-hydroxy-2(1H)-quinolinones, potent inhibitors of hepatitis C virus RNA-dependent RNA polymerase” (J Med Chem, 2006)", "key": {"Cytochrome P450 3A4": {"molecular_target": "Cytochrome P450 3A4 (Homo sapiens, UniProt P08684)", "sequence (P08684 whole entry)": "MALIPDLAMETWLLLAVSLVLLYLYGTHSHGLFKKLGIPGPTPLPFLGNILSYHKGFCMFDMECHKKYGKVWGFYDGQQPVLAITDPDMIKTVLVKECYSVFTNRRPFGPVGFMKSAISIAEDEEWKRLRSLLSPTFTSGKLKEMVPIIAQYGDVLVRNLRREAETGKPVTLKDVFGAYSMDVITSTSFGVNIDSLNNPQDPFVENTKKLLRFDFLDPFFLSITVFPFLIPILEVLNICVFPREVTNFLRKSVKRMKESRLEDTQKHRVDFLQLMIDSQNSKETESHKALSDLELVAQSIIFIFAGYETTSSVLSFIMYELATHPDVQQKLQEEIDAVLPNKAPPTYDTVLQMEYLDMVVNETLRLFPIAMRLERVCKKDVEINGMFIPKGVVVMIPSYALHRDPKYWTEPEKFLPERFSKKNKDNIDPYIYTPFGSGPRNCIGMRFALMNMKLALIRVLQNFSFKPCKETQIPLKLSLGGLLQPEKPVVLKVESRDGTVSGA", "test": "Effect on CYP3A4 induction", "type": "ADME"}, "[1]": {"test": "Half life in Sprague-Dawley rat at 1.3 mg/kg, iv or 3.4 mg/kg, po", "type": "ADME, organism-based", "details": "in vivo; call rule not given here", "method_in_brief": "(§1)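 Single intravenous or oral doses given to Sprague-Dawley rats. Values are reported as means: Cmax (ng/mL), half-life (min), plasma clearance (mL/min/kg), steady-state volume of distribution (L/kg) and oral bioavailability F (%).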"}, "Cytochrome P450 2C9": {"molecular_target": "Cytochrome P450 2C9 (Homo sapiens, UniProt P11712)", "sequence (P11712 whole entry)": "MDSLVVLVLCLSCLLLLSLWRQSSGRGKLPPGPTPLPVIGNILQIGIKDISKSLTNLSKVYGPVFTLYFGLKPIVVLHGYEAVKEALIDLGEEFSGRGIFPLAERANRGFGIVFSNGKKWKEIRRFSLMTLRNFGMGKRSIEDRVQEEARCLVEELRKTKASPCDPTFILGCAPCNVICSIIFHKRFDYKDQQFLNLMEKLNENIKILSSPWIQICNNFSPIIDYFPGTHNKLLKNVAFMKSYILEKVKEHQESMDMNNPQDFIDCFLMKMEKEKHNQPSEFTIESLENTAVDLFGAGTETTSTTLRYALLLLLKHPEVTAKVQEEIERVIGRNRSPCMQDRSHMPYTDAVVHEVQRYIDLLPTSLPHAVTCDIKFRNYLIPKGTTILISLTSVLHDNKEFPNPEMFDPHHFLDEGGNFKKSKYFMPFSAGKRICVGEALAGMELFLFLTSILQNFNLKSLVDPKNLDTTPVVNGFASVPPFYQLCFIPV", "test": "Inhibition of CYP2C9 isozyme", "type": "ADME"}, "[2]": {"test": "Half life in Beagle dog at 0.8 mg/kg, iv or 4.0mg/kg, po", "type": "ADME, organism-based, Canis lupus familiaris", "parameters": "dose 0.8 mg/kg", "details": "in vivo", "method_in_brief": "(§2)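 Single-dose study, with separate intravenous and oral administrations at the listed mg/kg. Plasma concentrations were followed over time, and mean values were derived for Cmax, T1/2, clearance (mL/min/kg), Vdss (L/kg) and oral bioavailability (%).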"}, "Hepatitis C virus [3]": {"test_system": "Hepatitis C virus", "test": "Protein binding in Huh7 cells using HCV 1b replicon by a replicon cell assay in presence of HSA", "type": "functional, organism-based, Hepacivirus hominis", "details": "genotype 1b, Huh-7"}, "[4]": {"test": "Cmax in Beagle dog at 0.8 mg/kg, iv or 4.0 mg/kg, po", "type": "ADME, organism-based, Canis lupus familiaris", "details": "in vivo", "method_in_brief": "as §2"}, "[5]": {"test": "Half life in cynomolgus monkey at 0.8 mg/kg, iv or 4.0 mg/kg, po", "type": "ADME, organism-based, Macaca fascicularis", "details": "in vivo", "method_in_brief": "as §2"}, "Hepatitis C virus [6]": {"test_system": "Hepatitis C virus", "test": "Protein binding in Huh7 cells using HCV 1b replicon by a replicon cell assay in presence of alpha-acid glycoprotein", "type": "functional, organism-based, Hepacivirus hominis", "details": "genotype 1b, Huh-7"}, "[7]": {"molecular_target": "T1, RNA-directed RNA polymerase (Hepacivirus hominis, UniProt O39930)", "T1 sequence (O39930 whole entry)": "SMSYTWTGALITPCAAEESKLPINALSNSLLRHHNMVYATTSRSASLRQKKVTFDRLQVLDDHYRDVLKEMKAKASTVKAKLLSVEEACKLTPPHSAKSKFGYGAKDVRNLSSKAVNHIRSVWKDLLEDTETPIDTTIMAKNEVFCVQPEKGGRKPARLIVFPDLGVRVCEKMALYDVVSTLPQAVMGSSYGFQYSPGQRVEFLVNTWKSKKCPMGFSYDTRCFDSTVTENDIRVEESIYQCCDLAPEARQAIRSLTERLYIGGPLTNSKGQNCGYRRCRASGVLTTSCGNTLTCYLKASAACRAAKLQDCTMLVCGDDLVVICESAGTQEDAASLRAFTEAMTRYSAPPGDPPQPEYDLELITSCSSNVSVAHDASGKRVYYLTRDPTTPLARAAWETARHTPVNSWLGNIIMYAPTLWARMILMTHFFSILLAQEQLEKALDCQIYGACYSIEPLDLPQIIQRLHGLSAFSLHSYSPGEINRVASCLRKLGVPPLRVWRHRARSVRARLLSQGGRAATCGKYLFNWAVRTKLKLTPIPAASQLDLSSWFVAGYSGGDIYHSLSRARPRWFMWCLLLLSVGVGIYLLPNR", "test": "Inhibitory activity against HCV 1a NS5B RNA polymerase"}, "[8]": {"test": "Volume of distribution in Beagle dog at 0.8 mg/kg, iv or 4.0 mg/kg, po", "type": "ADME, organism-based, Canis lupus familiaris", "details": "in vivo, read-out: Vdss", "method_in_brief": "as §2"}, "[9]": {"molecular_target": "T2, DNA polymerase alpha catalytic subunit (Homo sapiens, UniProt P09884)", "T2 sequence (P09884 whole entry)": "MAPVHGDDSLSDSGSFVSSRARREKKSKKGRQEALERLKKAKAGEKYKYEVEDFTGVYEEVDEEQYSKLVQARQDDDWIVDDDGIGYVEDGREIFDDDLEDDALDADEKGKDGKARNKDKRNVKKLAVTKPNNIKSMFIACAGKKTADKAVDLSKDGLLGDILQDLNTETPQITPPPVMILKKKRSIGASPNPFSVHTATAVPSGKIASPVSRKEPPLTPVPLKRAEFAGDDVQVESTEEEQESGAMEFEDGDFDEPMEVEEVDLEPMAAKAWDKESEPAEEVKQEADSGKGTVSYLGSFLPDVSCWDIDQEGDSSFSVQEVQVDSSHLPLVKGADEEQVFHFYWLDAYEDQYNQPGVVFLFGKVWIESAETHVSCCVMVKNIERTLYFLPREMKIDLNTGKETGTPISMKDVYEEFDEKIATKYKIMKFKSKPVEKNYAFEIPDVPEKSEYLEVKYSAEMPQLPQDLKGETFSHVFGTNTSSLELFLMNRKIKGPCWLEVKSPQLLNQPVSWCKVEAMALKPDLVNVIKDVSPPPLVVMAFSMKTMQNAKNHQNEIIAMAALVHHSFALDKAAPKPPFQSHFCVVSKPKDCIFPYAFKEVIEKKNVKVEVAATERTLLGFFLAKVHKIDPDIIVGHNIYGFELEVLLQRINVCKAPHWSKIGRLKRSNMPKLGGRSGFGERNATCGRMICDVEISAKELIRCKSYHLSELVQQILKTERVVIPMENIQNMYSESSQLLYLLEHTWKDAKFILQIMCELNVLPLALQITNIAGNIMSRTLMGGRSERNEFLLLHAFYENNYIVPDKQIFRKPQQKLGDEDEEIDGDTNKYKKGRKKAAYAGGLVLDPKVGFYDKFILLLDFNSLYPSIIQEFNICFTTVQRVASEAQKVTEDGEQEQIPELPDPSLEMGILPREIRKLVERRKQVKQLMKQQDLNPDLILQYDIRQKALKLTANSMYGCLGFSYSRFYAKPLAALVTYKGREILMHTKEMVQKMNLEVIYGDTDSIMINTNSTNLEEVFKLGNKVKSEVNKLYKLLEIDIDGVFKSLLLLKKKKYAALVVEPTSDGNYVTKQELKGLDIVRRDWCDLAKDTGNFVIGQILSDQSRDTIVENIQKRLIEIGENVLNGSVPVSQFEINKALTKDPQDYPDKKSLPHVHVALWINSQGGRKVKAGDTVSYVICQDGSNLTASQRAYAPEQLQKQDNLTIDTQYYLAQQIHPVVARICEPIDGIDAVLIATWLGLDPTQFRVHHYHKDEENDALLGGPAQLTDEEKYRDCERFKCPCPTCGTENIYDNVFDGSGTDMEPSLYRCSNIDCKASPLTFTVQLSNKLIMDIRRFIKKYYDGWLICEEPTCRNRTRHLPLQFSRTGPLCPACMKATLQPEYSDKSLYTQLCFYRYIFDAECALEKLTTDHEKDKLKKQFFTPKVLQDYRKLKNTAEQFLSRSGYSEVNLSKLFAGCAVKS", "test": "Inhibitory activity against human DNA-polymerase-alpha"}, "[10]": {"test": "Volume of distribution in Sprague-Dawley rat at 1.3 mg/kg, iv or 3.4 mg/kg, po", "type": "ADME, organism-based", "details": "in vivo, read-out: Vdss", "method_in_brief": "as §1"}, "[11]": {"test": "Clearance in cynomolgus monkey at 0.8 mg/kg, iv or 4.0 mg/kg, po", "type": "ADME, organism-based, Macaca fascicularis", "details": "in vivo", "method_in_brief": "as §2"}, "[12]": {"test": "Cmax in cynomolgus monkey at 0.8 mg/kg, iv or 4.0 mg/kg, po", "type": "ADME, organism-based, Macaca fascicularis", "details": "in vivo", "method_in_brief": "as §2"}, "[13]": {"molecular_target": "RNA-directed RNA polymerase (Hepacivirus hominis) (UniProt O39930)", "sequence (O39930 1-591)": "as the sequence (O39930 whole entry) above", "test": "Inhibitory activity against HCV 3a NS5B RNA at 10 uM"}, "[14]": {"test": "Cmax in Sprague-Dawley rat at 1.3 mg/kg, iv or 3.4 mg/kg, po", "type": "ADME, organism-based", "details": "in vivo", "method_in_brief": "as §1"}, "DNA polymerase beta": {"molecular_target": "DNA polymerase beta (Homo sapiens, UniProt P06746)", "test": "Inhibitory activity against human DNA-polymerase-beta"}, "[15]": {"molecular_target": "RNA-directed RNA polymerase (Hepacivirus hominis) (UniProt O39930)", "test": "Inhibition of HCV RNA replication in Huh7 cells", "type": "functional, cell-based", "details": "Huh-7", "method_in_brief": "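Huh-7 subgenomic replicon cells were seeded at 3 × 10³/well in DMEM with 10% FCS, 1% NEAA and 1 mg/mL G418, and allowed 4 h to attach. Eleven 2.5-fold DMSO dilutions were added (final 10,000 to 1.0 nM) and cells incubated 40 h. Neo RNA was measured by TaqMan RT-PCR, normalised to cyclophilin against DMSO controls; n = 8 wells per dilution.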"}, "[16]": {"molecular_target": "T1, RNA-directed RNA polymerase", "test": "Inhibitory activity against HCV delta 21 NS5B RNA polymerase by SPA assay", "parameters": "species or system Hepatitis C virus subtype 1b"}, "Hepatitis C virus [17]": {"test_system": "Hepatitis C virus", "test": "Protein binding in Huh7 cells using HCV 1b replicon by a replicon cell assay in presence of HSA and alpha-acid glycoprotein", "type": "functional, organism-based, Hepacivirus hominis", "details": "genotype 1b, Huh-7"}, "[18]": {"test": "Clearance in Sprague-Dawley rat at 1.3 mg/kg, iv or 3.4 mg/kg, po", "type": "ADME, organism-based", "details": "in vivo", "method_in_brief": "as §1"}, "Hepatitis C virus [19]": {"test_system": "Hepatitis C virus", "test": "Protein binding in Huh7 cells using HCV 1b replicon by a replicon cell assay", "type": "functional, organism-based, Hepacivirus hominis", "details": "genotype 1b, Huh-7", "method_in_brief": "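Replicon assay in Huh-7 cells run with α-acid glycoprotein, human serum albumin, or both added to the medium, to assess the effect of plasma protein binding on cellular activity.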"}, "[20]": {"molecular_target": "T1, RNA-directed RNA polymerase", "test": "Inhibitory activity against HCV 2a NS5B RNA polymerase", "parameters": "species or system Hepatitis C virus genotype 2"}}}
{"smiles": "O=c1c(C2=Nc3ccccc3S(=O)(=O)N2)c(O)c2cc(F)ccc2n1CCC1CC1", "values": [{"measurement": "Activity", "setting": "Cytochrome P450 3A4", "result": "Active"}, {"measurement": "half-life", "setting": "[1]", "result": 3.04, "unit": "h"}, {"measurement": "IC50", "setting": "Cytochrome P450 2C9", "result": 1000, "unit": "nM"}, {"measurement": "half-life", "setting": "[2]", "result": 1.72, "unit": "h"}, {"measurement": "EC50", "setting": "Hepatitis C virus [3]", "result": 13000, "unit": "nM"}, {"measurement": "Cmax", "setting": "[4]", "result": 4460, "unit": "ng/mL"}, {"measurement": "half-life", "setting": "[5]", "result": 1.61, "unit": "h"}, {"measurement": "EC50", "setting": "Hepatitis C virus [6]", "result": 180, "unit": "nM"}, {"measurement": "IC50", "setting": "[7]", "result": 49, "unit": "nM"}, {"measurement": "Vd", "setting": "[8]", "result": 0.15, "unit": "L/kg"}, {"measurement": "IC50", "setting": "[9]", "result": "> 50000", "unit": "nM"}, {"measurement": "Vd", "setting": "[10]", "result": 0.36, "unit": "L/kg"}, {"measurement": "clearance", "setting": "[11]", "result": 0.76, "unit": "mL/min/kg"}, {"measurement": "Cmax", "setting": "[12]", "result": 5440, "unit": "ng/mL"}, {"measurement": "inhibition", "setting": "[13]", "result": 60, "unit": "%"}, {"measurement": "Cmax", "setting": "[14]", "result": 4140, "unit": "ng/mL"}, {"measurement": "IC50", "setting": "DNA polymerase beta", "result": "> 50000", "unit": "nM"}, {"measurement": "EC90", "setting": "[15]", "result": 207, "unit": "nM"}, {"measurement": "IC50", "setting": "[16]", "result": 10, "unit": "nM"}, {"measurement": "EC50", "setting": "Hepatitis C virus [17]", "result": "> 20000", "unit": "nM"}, {"measurement": "clearance", "setting": "[18]", "result": 1.4, "unit": "mL/min/kg"}, {"measurement": "EC50", "setting": "Hepatitis C virus [19]", "result": 38, "unit": "nM"}, {"measurement": "IC50", "setting": "[20]", "result": 13, "unit": "nM"}]}
